# Data as given in publication PMC9386786 (Cell metabolism, 2022).
# Like-named read-outs stand apart in the source and are kept apart here.
# B1: GDF15 protein: Growth differentiation factor 15, circulating secretory protein (protein, UniProt Q99988 195-308, looked up)
# Growth/differentiation factor …: ARARNGDHCPLGPGRCCRLHTVRASLEDLGWADWVLSPREVQVTMCIGACPSQFRAANMHAQIKTSLHRLKPDTVPAPCCVPASYNPMVLIQKTDTGVSLQTYDDLLAKDCHCI
# Key:
# CNOT6L = CNOT6L (Homo sapiens, UniProt Q96LI5); assay: Gel-based deadenylase assay, CNOT6L; assay type: biochemical
# [1] = test system: GDF15 and FGF21 mRNAs in Huh7 cells; assay: Hepatokine mRNA and protein levels in Huh7 cells; assay type: cell-based, human; settings: for EC50: Homo sapiens
# CNOT7 = CNOT7 (Homo sapiens, UniProt Q9UIV1); assay: Gel-based deadenylase assay, CNOT7; assay type: biochemical
# In short: (§1)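 Enzymes were expressed in and purified from E. coli BL21: the human CNOT6 catalytic domain (aa 153–557) and full-length human CNOT7 and CNOT8. Each enzyme (2.5 μM final) was preincubated with inhibitor at the indicated concentrations for 1 h at 37 °C. 5′-FITC-labelled poly(A)20 RNA (50 nM final) was then added for 1.5 h at 37 °C, and deadenylation was resolved on gel.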
# WT mice [2] = assay: Food intake and body weight after a single administration in mice; assay type: in vivo, mouse; settings: for ED50: Mus musculus, ip
# WT mice [3] = assay: Oxygen consumption and RER; assay type: in vivo, mouse
# In short: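 WT mice received a single ip injection of vehicle or test compound (2 mg/kg). They were then housed singly on a 12 h light/dark cycle, either fed or food-deprived. VO2 and VCO2 were recorded at 25 °C by indirect calorimetry, and dark- and light-cycle averages were taken. VO2 was expressed per kg body weight per hour, and RER was calculated as VCO2/VO2.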
# [4] = test system: promoter activity of GDF15 and FGF21 genes; assay: Promoter luciferase reporter assay in Huh7 cells; assay type: cell-based, human
# In short: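 Human GDF15 or FGF21 promoters were PCR-amplified from Huh7 genomic DNA and placed upstream of firefly luciferase; a promoter-less construct served as control. Constructs (50–100 ng) were lipofected into Huh7 cells with a Renilla luciferase (TK) control, and cells were treated with vehicle or test compound. Firefly activity was read by dual-luciferase assay and normalized to Renilla.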
# CNOT6 = CNOT6 (Homo sapiens, UniProt Q9ULM6); assay: Gel-based deadenylase assay, CNOT6; assay type: biochemical; settings: compared to CNOT6L
# In short: as §1
# [5] = test system: translation of Gdf15 and Fgf21 mRNAs in liver; assay: Polysome profiling of livers of treated mice; assay type: in vivo, mouse
# [6] = test system: 3' UTRs of human GDF15 and FGF21 and mouse Gdf15 and Fgf21 mRNAs; assay: 3' UTR luciferase assay in Huh7 cells; assay type: cell-based
# In short: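 Human GDF15/FGF21 3′UTRs (amplified from Huh7 cDNA) and mouse Gdf15/Fgf21 3′UTRs (from WT mouse liver cDNA) were cloned downstream of the firefly luciferase coding region. These plasmids (50–100 ng) were lipofected into Huh7 cells together with a Renilla luciferase (TK) control. Firefly and Renilla activities were measured by dual-luciferase assay, and firefly signal was normalized to Renilla to correct for transfection efficiency.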
# WT mice [7] = assay type: in vivo, mouse; settings: single administration
# [8] = test system: C57BL/6J WT mice kept on a high-fat diet; assay: HFD-induced obese mouse model, treatment twice a week for 12 weeks; assay type: in vivo
# In short: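 From 8 weeks of age, male and female C57BL/6J mice were fed high-fat diet for 12 weeks and given test compound (2 mg/kg) or vehicle ip twice weekly. Measurements included: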
# [9] = test system: Gdf15 and Fgf21 mRNAs in primary hepatocytes; assay: Hepatokine mRNA levels in mouse primary hepatocytes; assay type: cell-based; settings: for EC50: Mus musculus, Hepatocyte
# In short: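 Hepatocytes were isolated from 8-week-old male mice by portal vein perfusion and collagenase digestion, Percoll-purified, plated on collagen I, and cultured in William's E medium. Huh7 cells were grown in DMEM with 10% FBS. Cells were exposed to test compound at graded concentrations and for various times. mRNAs were quantified by RT-qPCR, normalized to Hprt (mouse) or GAPDH (human); n = 3 per group. EC50 was derived from the concentration–response curves.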
# [10] = test system: hepatic Gdf15 and Fgf21 mRNAs, serum GDF15 and FGF21; assay: Hepatokine levels after intraperitoneal administration in WT C57BL/6J mice; assay type: in vivo, mouse
# In short: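 WT mice received test compound ip at 2 mg/kg. For fasting/refeeding, mice were fed, fasted 24 h, or refed 2 h after a 24 h fast, and were injected 3 h before dissection. For exercise, mice ran to exhaustion on a 10°-sloped shock treadmill and were sampled before, immediately after, or 3 h after running, with food and water available. Poly(I:C) was given ip at 10 mg/kg. Hepatic mRNA was measured by RT-qPCR (Hprt-normalized) and serum GDF15/FGF21 by ELISA.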
# [11] = test system: neurons in NTS, AP and PVN; assay: c-Fos immunofluorescence in the brain; assay type: in vivo, mouse
# [12] = test system: GDF15 and FGF21 mRNAs in primary hepatocytes and Huh7 cells; assay: mRNA stability assay with actinomycin D; assay type: cell-based; settings: with actinomycin D 5 μg/mL; iD1 5 μM
# In short: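 Mouse primary hepatocytes and Huh7 cells were treated with actinomycin D (5 μg/mL) plus DMSO vehicle or test compound (5 μM in hepatocytes) for a time course. Before actinomycin D, Huh7 cells were pretreated with Wy-14643 (200 μM, 6 h) to induce FGF21 mRNA. Transcripts were measured by RT-qPCR, normalized to Hprt or GAPDH, and expressed as percent of the initial level. Half-lives were fitted by first-order decay; n = 3.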
# CNOT8 = CNOT8 (Homo sapiens, UniProt Q9UFF9); assay: Gel-based deadenylase assay, CNOT8; assay type: biochemical
# In short: as §1
# [13] = ref Xiong et al., 2017; cited from earlier work
# [14] = male and female mice, IP twice a week
# Sequence of CNOT6 (Q9ULM6 153-557): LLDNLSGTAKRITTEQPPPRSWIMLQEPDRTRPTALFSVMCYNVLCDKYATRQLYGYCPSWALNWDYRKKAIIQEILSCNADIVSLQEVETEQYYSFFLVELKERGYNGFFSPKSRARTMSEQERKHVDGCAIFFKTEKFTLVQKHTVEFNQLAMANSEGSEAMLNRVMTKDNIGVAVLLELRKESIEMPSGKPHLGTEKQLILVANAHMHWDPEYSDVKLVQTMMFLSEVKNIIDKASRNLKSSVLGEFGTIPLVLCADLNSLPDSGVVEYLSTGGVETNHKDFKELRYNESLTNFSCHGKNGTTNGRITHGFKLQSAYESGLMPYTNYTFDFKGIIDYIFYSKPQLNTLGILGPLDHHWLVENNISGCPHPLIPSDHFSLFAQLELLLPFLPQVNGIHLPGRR
# Sequence of CNOT6L (Q96LI5 158-555): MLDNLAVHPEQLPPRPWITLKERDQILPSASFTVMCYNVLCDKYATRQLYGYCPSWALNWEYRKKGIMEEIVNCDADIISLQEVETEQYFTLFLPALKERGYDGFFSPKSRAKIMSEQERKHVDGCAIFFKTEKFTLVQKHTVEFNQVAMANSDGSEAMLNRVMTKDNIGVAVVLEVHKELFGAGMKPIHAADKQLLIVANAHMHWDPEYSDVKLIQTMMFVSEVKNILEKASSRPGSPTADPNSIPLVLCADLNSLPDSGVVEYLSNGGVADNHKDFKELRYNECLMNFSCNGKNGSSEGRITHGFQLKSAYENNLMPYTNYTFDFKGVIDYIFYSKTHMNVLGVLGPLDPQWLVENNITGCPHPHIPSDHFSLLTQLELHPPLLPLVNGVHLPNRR
# Sequence of CNOT7 (Q9UIV1 whole entry, the tested form may be a part): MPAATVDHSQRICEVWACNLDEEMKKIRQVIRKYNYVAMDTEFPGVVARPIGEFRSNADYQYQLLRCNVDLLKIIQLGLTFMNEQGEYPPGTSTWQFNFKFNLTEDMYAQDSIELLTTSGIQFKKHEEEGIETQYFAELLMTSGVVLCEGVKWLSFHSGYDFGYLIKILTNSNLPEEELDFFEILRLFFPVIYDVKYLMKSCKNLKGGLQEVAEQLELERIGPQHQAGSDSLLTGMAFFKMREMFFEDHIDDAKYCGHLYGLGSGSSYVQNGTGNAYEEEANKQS
# Sequence of CNOT8 (Q9UFF9 whole entry): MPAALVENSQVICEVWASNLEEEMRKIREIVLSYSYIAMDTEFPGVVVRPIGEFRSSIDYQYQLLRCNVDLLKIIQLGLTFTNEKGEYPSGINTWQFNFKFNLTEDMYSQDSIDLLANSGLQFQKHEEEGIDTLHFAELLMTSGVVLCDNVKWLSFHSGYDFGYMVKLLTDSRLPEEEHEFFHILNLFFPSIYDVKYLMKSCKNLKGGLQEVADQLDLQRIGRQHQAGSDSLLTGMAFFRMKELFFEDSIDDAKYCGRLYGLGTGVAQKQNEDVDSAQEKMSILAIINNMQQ
molecule,measurement,setting,value
Nc1ncnc2c1ncn2[C@@H]1O[C@H](COP(=O)(O)O)[C@@H](O)[C@H]1O [AMP],IC50,CNOT6L,76300 nM
"Cc1cccc(Nc2cc(Cl)nc(SCC(=O)O)n2)c1C [WY-14643, reference compound]",FGF21 mRNA in Huh7 cells,"[1]; 200 μM, 6 h",increased
CC(C)=CCC(O)C1=CC(=O)c2c(O)ccc(O)c2C1=O (stereo not drawn) [iD1],inhibition of CNOT7,CNOT7,did not inhibit
same,"effects on food intake, body weight, serum triglycerides, ketone bodies, hepatic Gdf15 and Fgf21 mRNAs in Cnot6l−/− mice",WT mice [2]; Cnot6l whole-body KO mice,did not induce significant effects
same,ED50,WT mice [2]; read-out: EC50 for body weight,1.23 mg/kg
same,ED50,WT mice [2]; read-out: EC50 for food intake,1.43 mg/kg
same,body weight,WT mice [2]; single administration,significantly reduced
same,EC50,"[1]; Huh-7, read-out: EC50 for FGF21 mRNA",1610 nM
same,EC50,"[1]; Huh-7, read-out: EC50 for GDF15 mRNA",530 nM
same,GDF15 and FGF21 protein abundance,[1]; Huh7 cells,increased
same,effects of thapsigargin and WY-14643 on GDF15 and FGF21 mRNA levels,"[1]; combination, Huh7 cells, 6 h",potentiated
same,oxygen consumption,"WT mice [3]; fasted condition, relative to Veh",consumed more oxygen
same,respiratory exchange rate (RER),WT mice [3]; fed condition,significantly reduced
same,promoter activity of GDF15 and FGF21 genes,[4],did not alter
same,inhibition of CNOT6,CNOT6,modestly inhibited
same,global translation,[5],did not affect
same,translational efficacy of Gdf15 and Fgf21 mRNAs,[5],not affected
same,decrease of luciferase activity by 3' UTRs of GDF15/FGF21 mRNAs,[6],reversed
same,serum insulin levels,WT mice [7],decrease
same,serum ketone body levels,WT mice [7],increasing
same,serum triglycerides,WT mice [7],reduced
same,"obesity-induced hyperlipidemia, hyperglycemia, and hyperinsulinemia",[8]; HFD,ameliorated
same,hepatic steatosis and lipid accumulation in adipose tissues,[8]; HFD obese mice,reversed
same,insulin sensitivity and glucose tolerance,"[8]; HFD, long-term treatment, ITT and GTT",improved
same,HFD-induced gain of body weight,[8]; [14],dramatically decreased
same,food intake on HFD,[8]; [14],suppressed
same,EC50,[9]; read-out: EC50 for Fgf21 mRNA,2080 nM
same,EC50,[9]; read-out: EC50 for Gdf15 mRNA,1110 nM
same,"levels of hepatokine mRNAs (GDF15, FGF21, INHBE, ADM, ADAMTS1, HBEGF)","[9]; mouse primary hepatocytes and Huh7 cells, dose- and time-dependent",increased
same,levels of hepatic Gdf15 and Fgf21 mRNAs and serum GDF15 and FGF21 proteins,"[10]; 3 h after one-time IP injection, 2 mg/kg",significantly increased
same,degradation of Gdf15 and Fgf21 mRNAs post-exercise,"[10]; 3 h post-exercise recovery period, liver",attenuated degradation
same,Fgf21 mRNA suppression induced by refeeding,"[10]; liver, refed after 24 h fasting",attenuated
same,c-Fos staining within NTS and AP,[11]; 3 h after administration,robust c-Fos staining
same,c-Fos staining within PVN in the hypothalamus,[11]; after administration,Robust c-Fos staining
same,degradation of GDF15 and FGF21 mRNAs,[12],potently suppressed degradation
same,inhibition of CNOT8,CNOT8,did not inhibit
"C/C=C(/C)C(=O)O[C@H]1C(C)=C2[C@H]([C@@H]1OC(=O)CCCCCCC)[C@@](C)(OC(C)=O)C[C@H](OC(=O)CCC)[C@@]1(O)[C@H]2OC(=O)[C@@]1(C)O [thapsigargin, reference compound]",GDF15 mRNA in Huh7 cells,"[1]; 1 μM, 6 h",increased
poly(I:C) [reference compound],hepatic Gdf15 mRNA,[10]; IP 10 mg/kg,increased
B1,half-life of circulating protein,[13],3 h
